Assay results taken from ChEMBL document CHEMBL1122629, “Potent and selective antagonists of the antidiuretic responses to arginine-vasopressin based on modifications of [1-(beta-mercapto-beta,beta-pentamethylenepropionic acid),2-D-isoleucine,4- valine]arginine-vasopressin at position 4” (J Med Chem, 1984).
*1 amine or outer side, *2 acyl side, *3 side chain or, on linkers, in order; H or OH if unused. Where a SMILES comes first, the peptide text is derived from it. Bridges are numbered along the chain shown (N, C = ends). [ ]: non-standard residue; d: D form. X1 = O=C(CC1(S[*:2])CCCCC1)[*:1]; Orn = NCCC[C@H](N)C(=O)O

How the values were obtained:
[1] = Ratio of anti-vasopressor ED50 to antiantidiuretic ED50; assay type: functional, Urine
In short: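 Ratio of antivasopressor ED to antiantidiuretic ED. Each ED is the dose (nmol/kg) that lowers the response to 2x units of agonist to that of 1x unit before antagonist. Measured in rats: vasopressor assay in phenoxybenzamine-treated, urethane-anaesthetised animals; antidiuretic assay under ethanol anaesthesia.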

Rattus norvegicus [2] = species on record: Rattus norvegicus; test: Anti-oxytocic activity on isolated rat uterus in absence of Mg2+. pA2 value is negative logarithm of effective dose (ED); assay type: functional; conditions: read-out: pA2 (converted)
In short: (§1)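 Isolated rat uterus, with USP posterior pituitary reference standard as agonist. Antagonism expressed as pA2.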

Rattus norvegicus [3] = species on record: Rattus norvegicus; test: Anti-oxytocic activity on isolated rat uterus in presence of 0.5 mM of Mg2+. pA2 value is negative logarithm of effective dose (ED); assay type: functional; conditions: read-out: pA2 (converted); in short: as §1
Rattus norvegicus [4] = test: Evaluated in vivo for logarithm effective dose (ED); assay type: functional, organism-based
Rattus norvegicus [5] = species on record: Rattus norvegicus; test: Antidiuretic activity in rats and pA2 value is negative logarithm of effective dose (ED); assay type: functional, organism-based; conditions: Urine, read-out: pA2 (converted)
In short: (§2)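 Antidiuretic assay in rats under ethanol anaesthesia against the USP posterior pituitary reference standard. Standard given 20 min after antagonist, or 10 min for analogues lacking agonism. Each peptide given at a high and a low dose. ED is the dose (nmol/kg) that cuts the response to 2x units of agonist to the response to 1x unit given before antagonist. […] Means ± SE, n assays.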

Rattus norvegicus [6] = test: In vivo antidiuretic activity in rat measured as dose that reduced the response seen with 2x units of agonist to equal the response seen with 1x unit of agonist administered before antagonist; assay type: functional, Urine; in short: as §2
Rattus norvegicus [7] = test: In vivo anti-vasopressor activity in phenoxybenzamine-treated rats under urethane anesthesia is measured as effective dose; assay type: functional
In short: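 Intravenous vasopressor assay in phenoxybenzamine-treated rats under urethane anaesthesia, agonist USP posterior pituitary reference standard. ED is the dose (nmol/kg) that reduces the response to 2x units of agonist to that of 1x unit given before antagonist. […] Means ± SE, number of assays given.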

Rattus norvegicus [8] = species on record: Rattus norvegicus; test: Anti-oxytocic activity in rat uterus and effective dose (ED) was reported.; assay type: functional
In short: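 Rat uterus in situ, with synthetic oxytocin as agonist. ED is the dose (nmol/kg) that lowers the response to 2x units of agonist to that of 1x unit given before antagonist.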

Compound | Ratio [1] | Kb (Rattus norvegicus [2]) [nM] | Kb (Rattus norvegicus [3]) [nM] | in vivo pA2 effective dose (as concentration) (Rattus norvegicus [4]) [µM] | Kb (Rattus norvegicus [5]) [nM] | ED (Rattus norvegicus [6]) [nmol/kg] | ED (Rattus norvegicus [7]) [nmol/kg] | ED (Rattus norvegicus [8]) [nmol/kg]
CC[C@@H](C)[C@H]1NC(=O)CC2(CCCCC2)SSC[C@@H](C(=O)N2CCC[C@H]2C(=O)N[C@@H](CCCN=C(N)N)C(=O)NCC(N)=O)NC(=O)[C@H](CC(N)=O)NC(=O)[C@H](C(C)C)NC(=O)[C@H](Cc2ccccc2)NC1=O | 12 | – | – | – | – | – | – | –
CC[C@@H](C)[C@H]1NC(=O)CC2(CCCCC2)SSC[C@@H](C(=O)N2CCC[C@H]2C(=O)N[C@@H](CCCN=C(N)N)C(=O)NCC(N)=O)NC(=O)[C@H](CC(N)=O)NC(=O)[C@H](Cc2ccccc2)NC(=O)[C@H](Cc2ccccc2)NC1=O | – | 74.1 | 120 | – | – | – | – | –
CC[C@@H](C)[C@H]1NC(=O)CC2(CCCCC2)SSC[C@@H](C(=O)N2CCC[C@H]2C(=O)N[C@@H](CCCN=C(N)N)C(=O)NCC(N)=O)NC(=O)[C@H](CC(N)=O)NC(=O)[C@H](CC2CCCCC2)NC(=O)[C@H](Cc2ccccc2)NC1=O [listing 1 of 2 here] | – | 36.3 | 81.3 | 0.275 | 229 | – | – | –
CC[C@@H](C)[C@H]1NC(=O)CC2(CCCCC2)SSC[C@@H](C(=O)N2CCC[C@H]2C(=O)N[C@@H](CCCN=C(N)N)C(=O)NCC(N)=O)NC(=O)[C@H](CC(N)=O)NC(=O)[C@H](CC2CCCCC2)NC(=O)[C@H](Cc2ccccc2)NC1=O [listing 2 of 2 here] | 1.2 | – | – | – | – | 15.6 | 19.1 | –
CC[C@@H](C)[C@H]1NC(=O)CC2(CCCCC2)SSC[C@@H](C(=O)N2CCC[C@H]2C(=O)N[C@@H](CCCN=C(N)N)C(=O)NCC(N)=O)NC(=O)[C@H](CC(N)=O)NC(=O)[C@H](CO)NC(=O)[C@H](Cc2ccccc2)NC1=O [listing 1 of 2 here] | – | 52.5 | 151 | 0.617 | 55 | – | – | –
CC[C@@H](C)[C@H]1NC(=O)CC2(CCCCC2)SSC[C@@H](C(=O)N2CCC[C@H]2C(=O)N[C@@H](CCCN=C(N)N)C(=O)NCC(N)=O)NC(=O)[C@H](CC(N)=O)NC(=O)[C@H](CO)NC(=O)[C@H](Cc2ccccc2)NC1=O [listing 2 of 2 here] | 10 | – | – | – | – | 4.6 | 45 | –
CC[C@@H](C)[C@H]1NC(=O)CC2(CCCCC2)SSC[C@@H](C(=O)N2CCC[C@H]2C(=O)N[C@@H](CCCN=C(N)N)C(=O)NCC(N)=O)NC(=O)[C@H](CC(N)=O)NC(=O)[C@H](CCCCN)NC(=O)[C@H](Cc2ccccc2)NC1=O [listing 1 of 2 here] | – | 79.4 | 251 | – | 174 | – | – | –
CC[C@@H](C)[C@H]1NC(=O)CC2(CCCCC2)SSC[C@@H](C(=O)N2CCC[C@H]2C(=O)N[C@@H](CCCN=C(N)N)C(=O)NCC(N)=O)NC(=O)[C@H](CC(N)=O)NC(=O)[C@H](CCCCN)NC(=O)[C@H](Cc2ccccc2)NC1=O [listing 2 of 2 here] | – | – | – | – | – | 11.9 | – | –
CC[C@@H](C)[C@H]1NC(=O)CC2(CCCCC2)SSC[C@@H](C(=O)N2CCC[C@H]2C(=O)N[C@@H](CCCN=C(N)N)C(=O)NCC(N)=O)NC(=O)[C@H](CC(N)=O)NC(=O)[C@H]([C@@H](C)CC)NC(=O)[C@H](Cc2ccccc2)NC1=O | 39 | – | – | – | – | 0.67 | 26 | 9.4
CC[C@@H](C)[C@H]1NC(=O)CC2(CCCCC2)SSC[C@@H](C(=O)N2CCC[C@H]2C(=O)N[C@@H](CCCN=C(N)N)C(=O)NCC(N)=O)NC(=O)[C@H](CC(N)=O)NC(=O)[C@H](CC(C)C)NC(=O)[C@H](Cc2ccccc2)NC1=O [listing 1 of 2 here] | – | 14.5 | 26.9 | 0.178 | 158 | – | – | –
CC[C@@H](C)[C@H]1NC(=O)CC2(CCCCC2)SSC[C@@H](C(=O)N2CCC[C@H]2C(=O)N[C@@H](CCCN=C(N)N)C(=O)NCC(N)=O)NC(=O)[C@H](CC(N)=O)NC(=O)[C@H](CC(C)C)NC(=O)[C@H](Cc2ccccc2)NC1=O [listing 2 of 2 here] | 1.1 | – | – | – | – | 11 | 12.4 | –
NCCC[C@@H]1NC(=O)[C@H](Cc2ccccc2)NC(=O)[C@@H](Cc2ccccc2)NC(=O)CC2(CCCCC2)SSC[C@@H](C(=O)N2CCC[C@H]2C(=O)N[C@@H](CCCN=C(N)N)C(=O)NCC(N)=O)NC(=O)[C@H](CC(N)=O)NC1=O ([dF]F[Orn]NCPRG-NH2; linker N-5 via X1) [listing 1 of 2 here] | – | 18.6 | 20 | 0.0269 | 316 | – | – | –
NCCC[C@@H]1NC(=O)[C@H](Cc2ccccc2)NC(=O)[C@@H](Cc2ccccc2)NC(=O)CC2(CCCCC2)SSC[C@@H](C(=O)N2CCC[C@H]2C(=O)N[C@@H](CCCN=C(N)N)C(=O)NCC(N)=O)NC(=O)[C@H](CC(N)=O)NC1=O ([dF]F[Orn]NCPRG-NH2; linker N-5 via X1) [listing 2 of 2 here] | 0.09 | – | – | – | – | 21.3 | 1.9 | –
